Test results from ChEMBL document CHEMBL4308887, “Synthesis and biological evaluation of clovamide analogues with catechol functionality as potent Parkinson's disease agents in vitro and in vivo” (Bioorg Med Chem Lett, 2019).
Activity calls are given as the source filed them. The calls are words filed in the database; no cut-off is given here.

Legend:
[1] = test system: Mus musculus; experiment: Anti-parkinson's activity in MPTP-induced C57Bl/6 mouse model of Parkinson's disease assessed as decrease in cleaved caspase3 expression in striatum at 10 to 20 mg/kg, ig pretreated for 10 days followed by MPTP challenge measured 10 days post MPTP addition by Western blot analysis; assay type: functional, organism-based
[2] = test system: SH-SY5Y; experiment: Protection against H2O2-induced apoptosis in human SH-SY5Y cells assessed as early apoptotic cells at 10 uM preincubated for 6 hrs followed by H2O2 addition and measured after 24 hrs by Annexin V-FITC/propidium iodide staining based flow cytometry (reference value: 6.6%); assay type: functional
[3] = test system: Mus musculus; experiment: Anti-parkinson's activity in MPTP-induced C57Bl/6 mouse model of Parkinson's disease assessed as decrease in ratio of Bax/Bcl2 expression in striatum at 10 to 20 mg/kg, ig pretreated for 10 days followed by MPTP challenge measured 10 days post MPTP addition by Western blot analysis; assay type: functional, organism-based
[4] = test system: Mus musculus; experiment: Anti-parkinson's activity in MPTP-induced C57Bl/6 mouse model of Parkinson's disease assessed as increase in tyrosine hydroxylase expression in striatum at 10 to 20 mg/kg, ig pretreated for 10 days followed by MPTP challenge measured 10 days post MPTP addition by Western blot analysis; assay type: functional, organism-based
How it was run: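 Tissue taken 10 days after MPTP injection from mice dosed orally with 1 (10 or 20 mg/kg). TH in SNpc and striatum by western blot, and by DAB immunostaining. Three of the mice per group analysed. Mean ± S.D., n = 6 mice/group.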

[5] = test system: SH-SY5Y; experiment: Neuroprotection against H2O2-induced cell death in human SH-SY5Y cells assessed as cell viability at 1 uM preincubated for 6 hrs followed by H2O2 addition and measured after 24 hrs by MTT assay relative to control; assay type: functional; settings: read-out: Activity
How it was run: (§1)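 SH-SY5Y cells pretreated with 1 at 1 or 10 μM, then exposed to 600 μM H₂O₂. Viability by MTT, expressed as % of control. DMSO below 0.1%. Mean ± S.E.M. of three independent experiments.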

[6] = Activation of PI3K/Akt/mTOR signaling in human SH-SY5Y cells assessed as up regulation of H2O2-induced HO-1 expression at 10 uM preincubated for 6 hrs followed by H2O2 addition and after 24 hrs in presence of JNK inhibitor SP600125 by Western blot analysis; assay type: cell-based
How it was run: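 SH-SY5Y cells preincubated 1 h with one inhibitor: SB203580 10 μM, LY294002 5 μM, U0126 10 μM, SP600125 5 μM or rapamycin 100 nM. Then 1 (10 μM) for 6 h, then 600 μM H₂O₂. HO-1 measured by western blot and densitometry. Mean ± S.E.M., three independent experiments.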

[7] = test system: SH-SY5Y; experiment: Protection against H2O2-induced oxidative stress in human SH-SY5Y cells assessed as reactive oxygen species level at 10 uM preincubated for 6 hrs followed by H2O2 addition and measured after 24 hrs by DHE dye based flow cytometry (reference value: 18.6%); assay type: functional
[8] = Activation of PI3K/Akt/mTOR signaling in human SH-SY5Y cells assessed as up regulation of HO-1 expression at 1 uM after 24 hrs by Western blot analysis relative to control; assay type: cell-based
How it was run: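 HO-1 western blot in SH-SY5Y cells incubated 24 h with 1 at 0.1, 1 or 10 μM, without H₂O₂. Band densitometry expressed as % of control. Mean ± S.E.M. from three independent experiments.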

[9] = Clearance in Sprague-Dawley rat at 5 mg/kg, iv by LC-MS/MS analysis; assay type: ADME, organism-based; settings: in vivo
How it was run: (§2)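 Male Sprague–Dawley rats dosed with 1 at 5 mg/kg i.v. (vehicle 5% DMSO, 2% F68, 93% saline) or 25 mg/kg p.o. (0.5% methylcellulose with 1% Tween 80). Orbital blood sampled at 0.083–24 h, 12 time points. Plasma PK parameters derived. Mean ± SD, n = 3.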

[10] = Activation of PI3K/Akt/mTOR signaling in human SH-SY5Y cells assessed as up regulation of H2O2-induced HO-1 expression at 1 uM preincubated for 6 hrs followed by H2O2 addition and after 24 hrs by Western blot analysis (reference value: 181.53 +/- 24.67%); assay type: cell-based
How it was run: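 SH-SY5Y cells pretreated 6 h with 1 (1 or 10 μM), then exposed to 600 μM H₂O₂ for 24 h. HO-1 measured by western blot with densitometry and expressed as % of control. Mean ± S.E.M., three independent experiments.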

[11] = test system: SH-SY5Y; experiment: Cytotoxicity against non-stimulated human SH-SY5Y cells assessed as effect on cell viability at 1 to 100 uM measured after 24 hrs by MTT assay
[12] = test system: SH-SY5Y; experiment: Protection against H2O2-induced apoptosis in human SH-SY5Y cells assessed as late apoptotic cells at 1 uM preincubated for 6 hrs followed by H2O2 addition and measured after 24 hrs by Annexin V-FITC/propidium iodide staining based flow cytometry (reference value: 3.5%); assay type: functional
[13] = Half life in Sprague-Dawley rat at 25 mg/kg, po by LC-MS/MS analysis; assay type: ADME, organism-based; settings: in vivo; how it was run: as §2
[14] = AUC (0 to infinity) in Sprague-Dawley rat at 25 mg/kg, po by LC-MS/MS analysis; assay type: ADME, organism-based; design: dose 25 mg/kg, time infinity, route oral; settings: in vivo
How it was run: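 Male Sprague–Dawley rats (n = 3) got a single oral dose of 25 mg/kg in 0.5% methylcellulose with 1% Tween 80. AUC0-∞ came from the plasma concentration–time profile, reported as mean ± SD.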

[15] = MRT in Sprague-Dawley rat at 25 mg/kg, po by LC-MS/MS analysis; assay type: ADME, organism-based; settings: in vivo; how it was run: as §2
[16] = test system: SH-SY5Y; experiment: Induction of apoptosis in non-stimulated human SH-SY5Y cells assessed as early apoptotic cells at 10 uM measured after 6 hrs by Annexin V-FITC/propidium iodide staining based flow cytometry (reference value: 4.5%); assay type: cell-based
[17] = test system: SH-SY5Y; experiment: Neuroprotection against H2O2-induced toxicity in human SH-SY5Y cells assessed as LDH release at 10 uM preincubated for 6 hrs followed by H2O2 addition and measured after 24 hrs (reference value: 339.93 +/- 3.66 U/L); assay type: functional
How it was run: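 Cells pretreated with test agent (1 or 10 μM), then 600 μM H₂O₂; plasma membrane damage read as LDH leakage into medium (U/L). DMSO below 0.1% in all groups. Mean ± S.E.M. of three independent experiments.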

[18] = test system: SH-SY5Y; experiment: Induction of apoptosis in non-stimulated human SH-SY5Y cells assessed as effect on ratio of Bax/Bcl2 expression at 1 to 10 uM measured after 6 hrs by Western blot analysis; assay type: cell-based
How it was run: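 Bax, Bcl-2 and cleaved caspase-3 measured by western blot in SH-SY5Y cells given 1 alone, with β-actin as internal standard. Mean ± S.E.M. of three independent experiments.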

[19] = test system: SH-SY5Y; experiment: Neuroprotection against H2O2-induced cell death in human SH-SY5Y cells assessed as cell viability at 10 uM preincubated for 6 hrs followed by H2O2 addition and measured after 24 hrs by MTT assay relative to control; assay type: functional; settings: read-out: Activity; how it was run: as §1
[20] = test system: Mus musculus; experiment: Anti-parkinson's activity in MPTP-induced C57Bl/6 mouse model of Parkinson's disease assessed as restoration of motor ability by measuring increase in time spent on rota-rod at 10 to 20 mg/kg, ig pretreated for 10 days followed by MPTP challenge measured 4 to 72 hrs post MPTP addition for 3 mins by rota rod test; assay type: functional, organism-based
How it was run: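 MPTP-intoxicated mice given 1 orally at 10 or 20 mg/kg. Time retained on a rotating rod recorded 4, 24, 48 and 72 h after MPTP. Mean ± S.D., n = 6 mice/group.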

## COC(=O)[C@H](Cc1ccccc1)NC(=O)/C=C/c1ccc(O)c(O)c1 [N-CAFFEOYL-PHENYLALANINE METHYL ESTER]
[1]
  Activity: Active
[2]
  Activity: 4.5%
[3]
  Activity: Active
[4]
  Activity: Active
[5]
  viability at 1 µM: 68.3%
[6]
  Activity: Active
[7]
  Activity: 6.6%
[8]
  Activity: 155%
[9]
  clearance: 25.5 mL/min/kg
[10]
  Activity: 274%
[11]
  Activity: Non-Toxic
[12]
  Activity: 3.9%
[13]
  half-life: 162 min
[14]
  AUC: 2495.56 ng·h/mL
[15]
  MRT: 3.06 h
[16]
  Activity: 1.4%
[17]
  Activity: 180.66 U/L
[18]
  Activity: Non-Toxic
[19]
  viability at 10 µM: 80.8 to 89%
[20]
  Activity: Active
